The list is not random: actives were taken first. Their share in the collection is about 2.3%.
GSTO1 counter: inhibitors of recombinant GSTO1, primary screen, counter-screen for RBBP9 inhibitor project, biochemical, fluorescence polarization. Glutathione S-transferase omega-1 (Homo sapiens), P78417. activity-based probe fluorescence polarization. inhibition, % at 5.96 µM. actives 1.1% (n = 300,000). AID 1974, 2009;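 active = inhibition above the campaign mean inhibition plus 3 SD, cut at about 35% in these data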;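 note: 0% = GSTO1-1 with DMSO and 100% = wells lacking GSTO1-1 enzyme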
Target sequence (P78417 whole entry, looked up): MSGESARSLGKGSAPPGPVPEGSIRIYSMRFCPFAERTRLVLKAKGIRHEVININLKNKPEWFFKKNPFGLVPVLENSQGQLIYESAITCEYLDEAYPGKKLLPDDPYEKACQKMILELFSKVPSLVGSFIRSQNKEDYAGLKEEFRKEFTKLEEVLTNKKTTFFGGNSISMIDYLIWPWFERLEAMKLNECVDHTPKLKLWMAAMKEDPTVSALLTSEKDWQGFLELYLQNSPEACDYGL
RBBP9 inhibitor: human RBBP9 inhibitors, primary screen, biochemical, fluorescence polarization, FP-Rh probe, HTS | Serine hydrolase RBBP9 (Homo sapiens), O75884 | recombinant RBBP9 | inhibition, % at 7.94 µM | actives 0.2% (n = 220,000);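 active = inhibition above the campaign mean of all tested compounds plus 3 SD, cut at about 14% in these data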;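 note: plate controls were DMSO wells with RBBP9 for no effect and wells lacking RBBP9 protein for full effect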
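System: RBBP9 protein / Quantity: 2.5 µM RBBP9 dispensing solution, before mixing / Also added: Serine-hydrolase probe FP-Rh, 375 nM pre-mixing / Dosing: 7.94 µM single dose, 0.794% DMSO / Timing: enzyme-compound preincubation 30 min, then probe labeling 45 min, 25 °C / Signal: FP readout at 525/598 nm / Controls: DMSO-treated enzyme wells and wells lacking RBBP9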
PRMT1 inh: PRMT1 methyltransferase inhibitors, primary screen, biochemical, fluorescence polarization | actives 1.3% (n = 370,000) | AID 652257, 2013 | inhibition, % at 2.79 µM | Protein arginine N-methyltransferase 1 (Homo sapiens), Q99873 | recombinant PRMT1, activity-based probe fluorescence polarization;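 active = inhibition above about 21% made by adding two undisclosed values, limit read from the data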
Target sequence (Q99873 whole entry, looked up): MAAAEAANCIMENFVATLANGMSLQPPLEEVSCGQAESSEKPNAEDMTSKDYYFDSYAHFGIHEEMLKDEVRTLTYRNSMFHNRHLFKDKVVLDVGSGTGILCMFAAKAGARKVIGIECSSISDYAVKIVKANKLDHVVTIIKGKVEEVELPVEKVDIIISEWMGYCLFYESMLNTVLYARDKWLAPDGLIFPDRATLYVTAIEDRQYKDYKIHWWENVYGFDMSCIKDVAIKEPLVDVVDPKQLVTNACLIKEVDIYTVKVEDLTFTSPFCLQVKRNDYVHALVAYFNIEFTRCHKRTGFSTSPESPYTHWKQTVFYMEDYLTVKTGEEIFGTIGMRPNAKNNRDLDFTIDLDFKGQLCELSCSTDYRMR
Fam108B counter: mouse Fam108B serine hydrolase inhibitors, primary screen, counter-screen for RBBP9 inhibitor project, biochemical, fluorescence polarization; recombinant Fam108B, FP-Rh probe fluorescence polarization; inhibition, % at 9.51 µM; actives 0.33% (n = 300,000); AID 1947, 2009;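 active = inhibition above the screen mean inhibition plus 3 SD, computed separately per campaign, cut at about 18% in these data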;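 note: inhibitors lower polarization as less probe binds the enzyme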
PME-1 inh: PME-1 inhibitors via competitive probe labeling, primary screen, biochemical, fluorescence polarization, FP-Rh probe, HTS | actives 0.53% (n = 320,000) | recombinant PME-1 | Protein phosphatase methylesterase 1 (Homo sapiens), Q9Y570 | inhibition, % at 5.9 µM;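 active = inhibition above the campaign mean of all compounds plus 3 SD, cut at about 26% in these data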;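 note: competitive labeling of PME-1 active site by serine hydrolase directed probe; 0% = PME-1 with DMSO and 100% = wells lacking PME-1 enzyme; inhibitors block probe labeling so polarization falls and inhibition rises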
PAD4 inh: human PAD4 inhibitors, primary screen, biochemical, fluorescence polarization, 1536-well format. Protein-arginine deiminase type-4 (Homo sapiens), Q9UM07. recombinant PAD4, RCA probe fluorescence polarization. inhibition, % at 6.36 µM. actives 0.41% (n = 330,000);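 active = percent inhibition above a cutoff equal to the mean of all tested compounds plus 3 SD, cut at about 15% in these data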;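 note: 0% = PAD4 with RCA probe and DMSO and 100% = probe without PAD4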
* marks the source's active call; other numbers are inactive results.

Results for Cc1ccc2nc(-c3sc4nc(C)cc(C)c4c3N)[nH]c2c1 ?
GSTO1 counter: -2; RBBP9 inhibitor: -4; PRMT1 inh: 10; Fam108B counter: 4; PME-1 inh: 30*; PAD4 inh: -1

How did O=C(CCCc1c[nH]c2ccccc12)N1CCOCC1 do in these assays?
GSTO1 counter: -1; RBBP9 inhibitor: -1; PRMT1 inh: 1; Fam108B counter: -1; PME-1 inh: -1; PAD4 inh: -4

Results for Cc1ccc(-c2nc(N)sc2CC(=O)OCC(=O)NC2CCCC(C)C2C)cc1 (centres undefined) ?
GSTO1 counter: 16; RBBP9 inhibitor: -3; PRMT1 inh: 1; Fam108B counter: 4; PME-1 inh: 5; PAD4 inh: -5

Results for CCN(CC)c1ccc(/C=N/NC(=S)NCc2ccc(OC)cc2)cc1 ?
GSTO1 counter: -1; RBBP9 inhibitor: 8; PRMT1 inh: 0; Fam108B counter: 4; PME-1 inh: 1; PAD4 inh: 0

How did Cc1ccsc1/C=N/n1c(COc2ccccc2)n[nH]c1=S do in these assays?
GSTO1 counter: 8; RBBP9 inhibitor: -1; PRMT1 inh: 6; Fam108B counter: 0; PME-1 inh: 1; PAD4 inh: 0

How did CC1CC(NNC(=O)c2ccccc2)=Nc2ccccc2N1C (centres undefined) do in these assays?
GSTO1 counter: -2; RBBP9 inhibitor: -3; PRMT1 inh: 1; Fam108B counter: -1; PME-1 inh: -2; PAD4 inh: 2

Results for Cc1ccc(C(=O)NC(=S)NNS(=O)(=O)c2ccc(C)cc2)cc1 ?
GSTO1 counter: 14; RBBP9 inhibitor: -9; PRMT1 inh: 23*; Fam108B counter: 6; PME-1 inh: 2; PAD4 inh: 2

Results for Cc1cc(NS(=O)(=O)c2ccc(Nc3nc(-c4sc(NC(=O)c5ccccc5)nc4C)cs3)cc2)no1 ?
GSTO1 counter: 9; RBBP9 inhibitor: 1; Fam108B counter: -9; PME-1 inh: 81*; PAD4 inh: -15

Results for CCCN(C(=O)Cn1ncc2c(=O)oc3ccccc3c21)c1cccc(C)c1 ?
GSTO1 counter: 3; RBBP9 inhibitor: -5; PRMT1 inh: 2; Fam108B counter: 0; PME-1 inh: 4; PAD4 inh: 1

Results for O=C(Nc1ccc(N2CCOCC2)cc1)Nc1ccc(Cl)c(Cl)c1 ?
GSTO1 counter: 1; RBBP9 inhibitor: -11; PRMT1 inh: 2; Fam108B counter: 14; PME-1 inh: 28*; PAD4 inh: -6

What do the screens show for `COc1ccc2c(c1)-c1nc(/N=C/c3ccc(O)cc3)sc1CC2`?
GSTO1 counter: 3; RBBP9 inhibitor: 5; PRMT1 inh: 36*; Fam108B counter: 3; PME-1 inh: 1; PAD4 inh: 1

How did O=C(COC(=O)/C=C/c1ccc([N+](=O)[O-])cc1)NC(=O)NC1CCCCC1 do in these assays?
PRMT1 inh: 0; PAD4 inh: -5

Results for O=C1CCCC2=C1C(c1ccc(O)c(O)c1)Nc1ccc3ncccc3c12 (centres undefined) ?
GSTO1 counter: 78*; RBBP9 inhibitor: 6; PRMT1 inh: 34*; Fam108B counter: -6; PME-1 inh: -10; PAD4 inh: 1

How did Cc1cc(C)n(Cc2ccc(C(=O)N/N=C/c3ccc(-c4ccc([N+](=O)[O-])cc4)o3)o2)n1 do in these assays?
GSTO1 counter: 36*; PRMT1 inh: -1; Fam108B counter: 6; PME-1 inh: 1; PAD4 inh: -7

Results for O=C(NNc1c2ccccc2nc2ccccc12)c1ccccc1O ?
GSTO1 counter: 19; RBBP9 inhibitor: -2; PRMT1 inh: 4; Fam108B counter: 14; PME-1 inh: 54*; PAD4 inh: 1

Results for O=C(NNC(=O)c1cc(Cl)ccc1O)c1cccc(S(=O)(=O)N2CCOCC2)c1 ?
GSTO1 counter: 37*; PRMT1 inh: 1; Fam108B counter: 2; PME-1 inh: -1; PAD4 inh: -2

How did CCc1c(C)sc(NC(=S)N2CCN(C(=O)C3CCCO3)CC2)c1C(=O)OC (centres undefined) do in these assays?
PRMT1 inh: -4

What do the screens show for `CC(C)[C@@H](NC(=O)OC(C)(C)C)c1cc(C(=O)c2c(-c3ccccc3)[nH]c3ccccc23)c(N)s1`?
PRMT1 inh: 23*

Results for O=S(=O)(c1cnc(Cl)c(Br)c1)N1CCc2ccccc21 ?
GSTO1 counter: 45*; RBBP9 inhibitor: -6; PRMT1 inh: 0; Fam108B counter: -3; PME-1 inh: 5; PAD4 inh: 1

What do the screens show for `CC(=O)Nc1ccc(S(=O)(=O)NCc2nc(-c3ccccc3Cl)no2)cc1`?
GSTO1 counter: -3; PRMT1 inh: -3; Fam108B counter: 1; PME-1 inh: 0; PAD4 inh: 3

What do the screens show for `Cc1cc(-c2cc(-c3ccc(Cl)cc3)nc(N)c2C#N)co1`?
GSTO1 counter: 18; RBBP9 inhibitor: 3; PRMT1 inh: 39*; Fam108B counter: 3; PME-1 inh: -1; PAD4 inh: -10

How did CCN(CC)C(=O)C(Oc1ccc(C)nc1[N+](=O)[O-])c1ccccc1 (centres undefined) do in these assays?
GSTO1 counter: 1; PRMT1 inh: -1; Fam108B counter: 3; PME-1 inh: -3; PAD4 inh: 1

Results for CCn1ccc(C(=O)NC2=NCCS2)n1 ?
GSTO1 counter: -2; RBBP9 inhibitor: -5; PRMT1 inh: 24*; Fam108B counter: -3; PME-1 inh: 1; PAD4 inh: -3

Results for N#Cc1c(N)sc(=S)c2c1CCN(Cc1ccccc1)C2 ?
GSTO1 counter: 51*; Fam108B counter: 27*; PME-1 inh: 32*; PAD4 inh: 54*

What do the screens show for `O=C(Nc1ccc(NC(=O)c2cccs2)cc1)c1ccccc1`?
GSTO1 counter: -3; PRMT1 inh: -2; Fam108B counter: -7; PME-1 inh: -7; PAD4 inh: -8

How did Cc1nn(-c2ccccc2)c2sc(-c3n[nH]c(=S)o3)cc12 do in these assays?
GSTO1 counter: 6; RBBP9 inhibitor: 3; PRMT1 inh: 14; Fam108B counter: 7; PME-1 inh: 39*; PAD4 inh: 7

What do the screens show for `COC(=O)N1C(=O)[C@](CC(C)C)(c2ccccc2)N1C(=O)OC`?
GSTO1 counter: 0; PRMT1 inh: -1; Fam108B counter: 6; PME-1 inh: 28*; PAD4 inh: -1

How did CC(=O)Nc1ccc(Nc2nc(C)c([N+](=O)[O-])c(Nc3ccccc3)n2)cc1 do in these assays?
GSTO1 counter: -4; RBBP9 inhibitor: 0; PRMT1 inh: -1; Fam108B counter: 12; PME-1 inh: 30*; PAD4 inh: -2

Screening data: PubChem, The Scripps Research Institute Molecular Screening Center
